# Compounds with a hit are over-represented: about 2% of the library has one in this group of screens.
# PABP1 MLLE inh – blocks PAM2 peptide binding to the PABP1 MLLE domain | P11940 | GST-MLLE / FITC-PAM2 fluorescence polarization | inhibition, % at 20 µM | 360,000 compounds, 0.36% hits; in the data active means inhibition above about 35%, passing the limit was not always enough
# Target sequence (P11940 whole entry, looked up, the tested form may be a part): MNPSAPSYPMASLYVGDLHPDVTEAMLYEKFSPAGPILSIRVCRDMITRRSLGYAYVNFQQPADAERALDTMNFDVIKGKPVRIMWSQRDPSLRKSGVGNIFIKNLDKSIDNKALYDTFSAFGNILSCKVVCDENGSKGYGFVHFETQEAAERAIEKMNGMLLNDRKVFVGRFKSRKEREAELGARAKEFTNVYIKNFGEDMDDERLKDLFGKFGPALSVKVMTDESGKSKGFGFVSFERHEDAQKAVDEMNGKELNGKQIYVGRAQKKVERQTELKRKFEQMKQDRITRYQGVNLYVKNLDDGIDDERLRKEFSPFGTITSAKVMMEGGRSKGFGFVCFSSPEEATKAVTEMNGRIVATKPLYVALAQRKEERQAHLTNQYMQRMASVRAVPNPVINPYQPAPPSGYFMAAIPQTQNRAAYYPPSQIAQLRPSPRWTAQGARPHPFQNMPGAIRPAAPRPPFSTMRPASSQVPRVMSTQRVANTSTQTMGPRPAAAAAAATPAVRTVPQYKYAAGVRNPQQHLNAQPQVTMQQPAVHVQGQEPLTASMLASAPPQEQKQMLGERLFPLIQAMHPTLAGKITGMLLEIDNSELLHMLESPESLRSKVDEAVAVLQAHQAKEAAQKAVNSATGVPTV
# DNA FID counter-1 – counter-screen for HCV NS3 helicase inhibitors: DNA intercalator displacement | inhibition, % at 7.9 µM | AID 1845 | 290,000 compounds, 0.17% hits | DNA fluorescent intercalator displacement, fluorescence; in the data active means inhibition above about 37%;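 further: higher means more ethidium bromide displaced from hairpin DNA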
# NS3 helicase inh – HCV NS3 helicase inhibition | inhibition, % at 10.9 µM | NS3 helicase DNA unwinding, Cy5 molecular beacon fluorescence | 290,000 compounds, 0.56% hits;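 active means inhibition above the mean of all tested compounds plus 3 SD, set per campaign, cut at about 35% in these data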
#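 Compound dosing – single dose, 10.9 µM nominal final, DMSO 0.8% final · System – NS3 helicase fragment of HCV · Buffer or medium – MOPS pH 6.5, MgCl2, DTT, Tween20, BSA · Signal – Cy5 beacon fluorescence read at start and 1 h · Also added – annealed dual-labelled DNA beacon duplex, ATP-started · Schedule – 1 h at 25 °C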
# HCV core dimer – HCV core protein dimerization inhibition. 300,000 compounds, 0.33% hits. inhibition, % at 5 µM. TR-FRET GST/Flag-core106 dimerization, 1536-well. AID 1899;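 active means inhibition above the mean of all tested compounds plus 3 SD, set per screening campaign, cut at about 45% in these data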
#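 Assay system: GST-tagged and Flag-tagged HCV core protein residues 1-106 / Times: compound-protein-antibody incubation 4 h at 22.5 °C / Signal: time-resolved FRET, ex 340 nm, em 617 and 671 nm / Evaluation: % inhibition based on acceptor/donor emission ratio / Benchmarks: wells lacking GST-core106 and wells with excess unlabelled core106 / Repeats: singlicate, one well per compound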
# eIF4H FP inh – inhibitors of RNA binding by human eIF4H; Q15056; inhibition, % at 35 µM; eIF4H fluorescence polarization binding assay; 290,000 compounds, 0.94% hits;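 further: calls also rest on retests at 20 µM and on dose response follow-up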
# PABP polyA inh – PABP-poly(A) binding inhibition | P11940 | PABP-poly(A) RNA binding, fluorescence polarization | inhibition, % at 35 µM | 290,000 compounds, 1% hits | AID 2014;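 further: calls also rest on retests at 20 µM and on dose response follow-up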
# NS3 helicase cf – confirmation of Hepatitis C virus NS3 helicase inhibitors. inhibition, % at 10.9 µM. 1,600 compounds, 31% hits. NS3 helicase DNA unwinding, Cy5 molecular beacon fluorescence. AID 1943. shares compounds with NS3 helicase inh;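 active means inhibition above the mean of all tested compounds plus 3 SD, cutoff set per campaign, cut at about 36% in these data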
# DNA FID counter-2 – counter-screen for HCV NS3 helicase inhibitors: DNA intercalator displacement. 1,600 compounds, 4% hits. DNA fluorescent intercalator displacement, fluorescence. shares compounds with NS3 helicase inh. inhibition, % at 7.9 µM. AID 1945; in the data active means inhibition above about 37%;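 further: higher means more displacement of ethidium bromide from the DNA hairpin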
# FID counter DR – counter-screen for HCV NS3 helicase inhibitors: DNA intercalator displacement dose response; shares compounds with NS3 helicase inh; fluorescent intercalator displacement from DNA, fluorescence; IC50, µM; 120 tested, under 10 active
# Hits are given with their value; i = inactive; ? = inconclusive; nt = no result shown; + = active, no number; ! = repeats disagree. Unless noted, how the calls were made is not given here.
SMILES,PABP1 MLLE inh,DNA FID counter-1,NS3 helicase inh,HCV core dimer,eIF4H FP inh,PABP polyA inh,others
O=C(O)c1ccc2c(c1)C1C(Cl)C(Sc3ccccc3[N+](=O)[O-])CC1C(c1cccc([N+](=O)[O-])c1)N2 (stereo unspecified),i,i,i,nt,i,i,
CCCCN1C(=O)/C(=C/c2ccc(N3CCCCCC3)cc2)C(=O)NC1=S,nt,i,39,i,i,i,NS3 helicase cf=i;DNA FID counter-2=i
CCN(CC)c1ccc(N=Cc2c(O)n(Cc3ccco3)c(=O)[nH]c2=O)cc1,i,i,37,i,?,?,NS3 helicase cf=i;DNA FID counter-2=i
CC1CC2CC(=O)CCC2(C)C2CCC3(C)C(O)CCC3C12 (stereo unspecified),i,nt,nt,nt,nt,nt,
CCC(C)c1ccc(N2C(=O)NC(=O)/C(=C/c3cccn3CCOc3ccc(C)cc3)C2=O)cc1 (stereo unspecified),i,i,i,i,?,i,
Cc1cccc(N2C(=O)NC(=O)/C(=C\C=C\c3ccco3)C2=O)c1,i,i,i,i,?,?,
Cc1ccc(Sc2ccc(C=C3C(=O)N(C)C(=O)N(C)C3=O)o2)cc1,i,i,i,i,?,118,
CNS(=O)(=O)c1ccc(-c2ccc(C=C3C(=O)NC(=O)NC3=O)o2)cc1,i,i,45,i,?,?,NS3 helicase cf=i;DNA FID counter-2=i
CN1C(=O)NC(=O)/C(=C/c2ccc([N+](=O)[O-])s2)C1=O,i,i,i,i,64,38,
CC/C(=N\Nc1ccccc1)c1c(O)[nH]c(=O)[nH]c1=O,i,i,i,i,i,i,
COc1ccc(N2C(=O)NC(=O)/C(=C\c3ccccc3[N+](=O)[O-])C2=O)cc1,i,i,i,i,i,i,
CCCCCSc1cc(O)c(C(CNC)C(C)C)cc1OC (stereo unspecified),i,i,i,i,i,i,
O=C1NC(=O)N(Cc2ccccc2)C(=O)/C1=C\c1ccco1,i,i,39,i,?,i,NS3 helicase cf=i;DNA FID counter-2=i
Cc1cc(/C=C2/C(=O)NC(=O)N(Cc3ccco3)C2=O)c(C)n1-c1ccccc1O,i,i,49,i,i,i,NS3 helicase cf=i;DNA FID counter-2=i
C=Cn1ccnc1P(=S)(c1ccc(Cl)cc1)c1nccn1C=C,i,i,i,i,i,i,
O=C(CCCc1ccc(N(CCCl)CCCl)cc1)NCc1ccccc1,i,nt,nt,nt,nt,nt,
O=C1NC(=O)C(=Cc2ccc(-c3ccc(S(=O)(=O)N4CCOCC4)cc3)o2)C(=O)N1,i,i,42,i,i,i,NS3 helicase cf=i;DNA FID counter-2=i
CN1CCN(c2ccc3c(c2)S(=O)(=O)c2ccccc2C3=O)CC1,i,nt,nt,i,nt,nt,
CCCCN1C(=O)/C(=C/c2ccc(N(C)C)cc2)C(=O)N(Cc2ccco2)C1=O,i,i,i,i,?,?,
CN1C(=O)C(=Cc2ccc(N3CCCCCC3)o2)C(=O)N(C)C1=S,i,i,i,i,?,?,
Cc1ccc(N2C(=O)CC(=O)NC2=O)cc1Cl,i,i,45,i,i,i,NS3 helicase cf=i;DNA FID counter-2=i
CN1C(=O)NC(=O)/C(=C\c2ccc([N+](=O)[O-])o2)C1=O,i,i,i,i,i,i,
O=C(N/N=C/c1c(O)n(CCC2=CCCCC2)c(=S)[nH]c1=O)c1ccccc1,i,i,40,i,?,i,NS3 helicase cf=99;DNA FID counter-2=i;FID counter DR=i
CN1C(=O)NC(=O)/C(=C/c2ccc([N+](=O)[O-])o2)C1=O,nt,i,i,i,?,49,
CCCCCSc1cc(OC)c(CCN(C)C)cc1OC,i,37,i,i,i,i,
SMILES,PABP1 MLLE inh,DNA FID counter-1,NS3 helicase inh,HCV core dimer,eIF4H FP inh,PABP polyA inh,others
Cc1ccc(-c2nc(N(C)C3CCN(C)CC3)c3ccccc3n2)cc1,i,69,38,i,i,i,NS3 helicase cf=i;DNA FID counter-2=84
O=C1NCN(c2ccccc2)C12CCN(C(c1cccc3ccccc13)c1nnnn1C1CCCC1)CC2 (stereo unspecified),i,nt,nt,nt,nt,nt,
O=C1NC(=O)C(Sc2ccccc2[N+](=O)[O-])C(=O)N1,i,i,i,i,i,i,
CN1C(=O)/C(=C\c2ccc(N3CCCCCC3)cc2)C(=O)NC1=S,i,i,i,i,i,i,
Cc1cc2c(C(C)C)c(O)c(O)c(C=O)c2c(O)c1-c1c(C)cc2c(C(C)C)c(O)c(O)c(C=O)c2c1O,i,i,37,nt,i,+,
C[C@]12CC[C@@H](O)CC1=CC(=O)C1C2CC[C@]2(C)C(=O)[C@H](O)CC12 (stereo partly specified),i,nt,nt,nt,nt,nt,
C=CCN1C(=O)/C(=C/c2ccc(Br)s2)C(=O)NC1=S,i,i,46,i,i,i,NS3 helicase cf=68;DNA FID counter-2=i
C=CCC1(Cc2ccsc2)C(=O)NC(=O)NC1=O,i,nt,nt,nt,nt,nt,
CCc1ccc(N2C(=O)NC(=O)/C(=C\C=C\c3ccco3)C2=O)cc1,i,i,i,i,?,?,
CN(C)P(=O)(N(C)C)N1CC1,i,nt,nt,nt,nt,nt,
CN(C)C1C(=O)C(C(N)=O)=C(O)C2(O)C(=O)C3=C(O)c4c(O)cccc4C(C)(O)C3C(O)C12 (stereo unspecified),i,i,96,i,99,100,NS3 helicase cf=i;DNA FID counter-2=i
O=C1NC(=O)C(=Cc2ccc(-c3ccccc3[N+](=O)[O-])o2)C(=O)N1,i,i,45,i,i,i,NS3 helicase cf=i;DNA FID counter-2=i
N[C@@H]1CCCC[C@H]1N.O=C(O)C(=O)O.[Pt],nt,nt,nt,i,nt,nt,
O=C1NC(=O)N(Cc2ccco2)C(=O)/C1=C/c1cccn1CCOc1ccccc1Cl,i,i,43,i,?,+,NS3 helicase cf=i;DNA FID counter-2=i
COc1ccc(N2C(=O)/C(=C/c3ccc(C)o3)C(=O)NC2=S)cc1,i,i,i,nt,i,i,
C=CCn1c(O)c(/C=C2\C=Nc3ccccc32)c(=O)[nH]c1=O,i,i,i,i,?,58,
CCC[N+]12CCC(CC1)C(C(O)(c1ccccc1)c1ccccc1)C2 (stereo unspecified),i,i,i,i,i,i,
COc1ccc(C(c2nnnn2-c2ccc3c(c2)OCCO3)N2CCC3(CC2)C(=O)NCN3c2ccccc2)cc1 (stereo unspecified),i,nt,nt,nt,nt,nt,
C[C@]12CCC3C(CC[C@H]4C[C@@H](O)CC[C@]34C)C1C[C@@H](Br)[C@H]2O (stereo partly specified),i,nt,nt,nt,nt,nt,
Cc1ccc(-n2c(C)cc(/C=C3/C(=O)NC(=O)N(Cc4ccco4)C3=O)c2C)cc1,i,i,63,i,?,i,NS3 helicase cf=i;DNA FID counter-2=i
Cc1cc(C)cc(N2C(=O)NC(=O)/C(=C\C=C\c3ccco3)C2=O)c1,i,i,54,i,?,i,NS3 helicase cf=i;DNA FID counter-2=i
CCCC[N+]12CCC(CC1)C(C(O)(c1ccccc1)c1ccccc1)C2 (stereo unspecified),i,i,i,i,+,i,
CCOC(=O)C1(c2ccccc2)CCN(CCC(=O)Nc2cccc(Br)c2)CC1,i,nt,nt,nt,nt,nt,
CCN1C(=O)N(CC)C(=O)C2(Cc3ccccc3N3CCN(c4ccccc4)CC32)C1=O (stereo unspecified),i,i,45,i,i,i,NS3 helicase cf=i;DNA FID counter-2=i

# Source: PubChem (several laboratories)
